The source made the active and inactive calls. The rule behind the calls is not given here.
Experiments:
[1] = species on record: Cavia porcellus; assay: Positive ionotropic activity (0.1x10E 6 g/mL) was determined in guinea pig; no significant activity; type: functional, organism-based
[2] = species on record: Felis catus; assay: Effective dose in cat was determined; type: functional
Method in brief: (§1)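 Cats of either sex (3.0-4.5 kg) under chloralose anesthesia (70 mg/kg iv). Compounds were dissolved in propylene glycol (10 mg/mL stock), diluted in distilled water and injected iv via the femoral vein at 30, 100, 300, 500 and 1000 µg/kg, three animals per dose. Fall in mean arterial pressure (femoral artery transducer) was read at 10 min. ED20 was taken from log dose-response curves.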

[3] = species on record: Rattus norvegicus; assay: Difference in systolic blood pressure observed prior to the first application and 2 hr after the fifth application to spontaneously hypertensive rats (SHR); type: functional, Artery
Method in brief: (§2)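 Groups of six conscious male SH rats (Wistar-Okamoto origin, 250-300 g, 12-16 weeks; systolic pressure >160 mmHg) received 25 mg/kg po daily for 5 days as a 0.5% carboxymethylcellulose suspension, with vehicle controls. Systolic pressure was taken by tail-cuff after warming at 37-38 °C for 10 min, before the first dose and 2 h after each dose. Paired t test; only falls >15 mmHg with p < 0.05 were listed.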

[4] = species on record: Rattus norvegicus; assay: Difference in systolic blood pressure observed prior to the first application and 2 hr after the fifth application to spontaneously hypertensive rats(SHR); type: functional, Artery; method in brief: as §2
[5] = tested on: Rattus norvegicus; assay: Difference in systolic blood pressure observed prior to the first application and 2 hr after the fifth application at 10 mg/kg, po daily for 5 days to spontaneously hypertensive rats (SHR); type: functional, Artery
Method in brief: (§3)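 Male SH rats (Wistar-Okamoto derived, 250-300 g, 12-16 weeks old) with systolic pressure above 160 mmHg, in groups of six. The dose was given orally once daily for 5 days as a suspension in 0.5% carboxymethylcellulose, and a vehicle control group was run. Systolic pressure was read by tail-cuff after 10 min warming at 37-38 °C, before dosing and 2 h post-dose. Paired Student's t test.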

[6] = species on record: Rattus norvegicus; assay: Difference in systolic blood pressure observed prior to the first application and 2 hr after the fifth application to spontaneously hypertensive rats (SHR); NS denotes not significant; type: functional, organism-based; details: Artery
[7] = tested on: Felis catus; assay: Percent fall in blood pressure, 10 min after intravenous administration at doses 500 ug/kg in cat; type: functional; method in brief: as §1
[8] = tested on: Rattus norvegicus; assay: Difference in systolic blood pressure observed prior to the first application and 2 hr after the fifth application at 5 mg/kg, po daily for 5 days to spontaneously hypertensive rats (SHR); type: functional, Artery; method in brief: as §3
[9] = tested on: Rattus norvegicus; assay: Difference in systolic blood pressure observed prior to the first application and 2 hr after the fifth application at 20 mg/kg, po daily for 5 days to spontaneously hypertensive rats (SHR); type: functional, Artery; method in brief: as §3
[10] = species on record: Cavia porcellus; assay: Positive ionotropic activity determined as effective concentration in guinea pig; Range 6.8*10e-7 to 1.75x10E-6M; type: functional, organism-based
[11] = tested on: Felis catus; assay: Percent fall in blood pressure, 10 min after intravenous administration at doses 300 ug/kg in cat; type: functional; method in brief: as §1

Row | Structure (SMILES) | Activity [1] | ED20 [2] [mg/kg] | Delta blood pressure [3] [mmHg] | further results
1 | C=C[C@@]1(C)CC(=O)[C@]2(O)C3(C)[C@@H](O)CCC(C)(C)[C@@H]3C(O)C(OC(C)=O)[C@@]2(C)O1 (stereo not given in full) | no significant activity | 0.038 | -26 | –
2 | C=C[C@@]1(C)CC(=O)[C@]2(O)C3(C)[C@@H](O)CCC(C)(C)[C@@H]3C(O)C(OC=O)[C@@]2(C)O1 (stereo not given in full) | no significant activity | > 0.5 | -23.7 | –
3 | C=C[C@@]1(C)CC(=O)[C@@]23OC(=O)O[C@H]4CCC(C)(C)[C@H](C(O)C(OC(C)=O)[C@@]2(C)O1)C43C (stereo not given in full) | no significant activity | > 0.5 | -16.7 | –
4 | C=C[C@@]1(C)CC(=O)[C@]2(O)C3(C)[C@@H](OC)CCC(C)(C)[C@@H]3C(OC(C)=O)C(O)[C@@]2(C)O1 (stereo not given in full) | no significant activity | > 0.5 | -25.3 | –
5 | CC(=O)OC1C(O)[C@H]2C(C)(C)CC[C@H](O)C2(C)[C@@]2(O)C(=O)C[C@](C)(C3CO3)O[C@]12C (stereo not given in full) | – | > 0.5 | – | Delta blood pressure [4]: -22.67 mmHg
6 | C=C[C@@]1(C)CC(=O)[C@]2(O)C3(C)[C@@H](OCCN(CC)CC)CCC(C)(C)[C@@H]3C(OC(C)=O)C(O)[C@@]2(C)O1.Cl (stereo not given in full) | no significant activity | > 0.5 | -26.7 | –
7 | C=C[C@@]1(C)CC(=O)[C@@]23OS(=O)O[C@H]4CCC(C)(C)[C@H](C(O)C(OC(C)=O)[C@@]2(C)O1)C43C (stereo not given in full) | no significant activity | > 0.5 | – | Delta blood pressure [4]: -31 mmHg
8 | CC(=O)OC1C(O)[C@H]2C(C)(C)CC[C@H](O)C2(C)[C@@]2(O)C(=O)C[C@](C)(C=O)O[C@]12C (stereo not given in full) | – | > 0.5 | – | Delta blood pressure [4]: -22 mmHg
9 | C=C[C@@]1(C)C[C@H](O)[C@]2(O)C3(C)[C@@H](O)CCC(C)(C)[C@@H]3C(O)C(O)[C@@]2(C)O1 (stereo not given in full) | no significant activity | > 0.5 | – | Delta blood pressure [5]: -19.3 mmHg
10 | C=C[C@@]1(C)CC(=O)[C@]2(O)C3(C)[C@@H](OC(=O)C(C)(C)C)CCC(C)(C)[C@@H]3C(O)C(OC(=O)C(C)(C)C)[C@@]2(C)O1 (stereo not given in full) | – | > 0.5 | – | Delta blood pressure [4]: 0 mmHg
11 | C=C[C@@]1(C)CC(=O)[C@]2(O)C3(C)[C@@H](OC)CCC(C)(C)[C@@H]3C(O)C(OC(C)=O)[C@@]2(C)O1 (stereo not given in full) | no significant activity | > 0.5 | 0 | –
12 | C=C[C@@]1(C)CC(=O)[C@]2(O)C3(C)[C@@H](O)CCC(C)(C)[C@@H]3C(O)C(OC(=O)OCC)[C@@]2(C)O1 (stereo not given in full) | no significant activity | > 0.5 | 0 | –
13 | C=C[C@@]1(C)CC(=O)[C@@]23OS(=O)O[C@H]4CCC(C)(C)[C@H](C5OS(=O)OC5[C@@]2(C)O1)C43C (stereo not given in full) | no significant activity | > 0.5 | – | Delta blood pressure [4]: 0 mmHg
14 | C=C[C@@]1(C)CC(=O)[C@]2(O)C3(C)[C@@H](OC(=O)Nc4ccccc4)CCC(C)(C)[C@@H]3C(O)C(OC(C)=O)[C@@]2(C)O1 (stereo not given in full) | – | > 0.5 | – | Delta blood pressure [6]: inactive
15 | C=C[C@@]1(C)CC(=O)[C@]2(O)[C@@]3(C)[C@@H](O)CCC(C)(C)[C@@H]3[C@H](O)[C@H](O)[C@@]2(C)O1 | no significant activity | > 0.5 | -24.6 | Decrease in blood pressure [7]: 20%
16 | C=C[C@@]1(C)CC(=O)[C@]2(O)C3(C)[C@@H](O)CCC(C)(C)[C@@H]3C(OC(C)=O)C(OC(=O)CC)[C@@]2(C)O1 (stereo not given in full) | – | > 0.5 | 0 | –
17 | C=C[C@@]1(C)CC(=O)[C@]2(O)C3(C)C(O)CCC(C)(C)[C@@H]3C(OC(C)=O)C(OC(C)=O)[C@@]2(C)O1 (stereo not given in full) | no significant activity | > 0.5 | -24.3 | –

Row | Structure (SMILES) | Activity [1] | ED20 [2] [mg/kg] | Delta blood pressure [3] [mmHg] | further results
18 | C=C[C@@]1(C)CC(=O)[C@]2(O)C3(C)[C@@H](OCc4ccccc4)CCC(C)(C)[C@@H]3C(O)C(OC(=O)C(C)(C)Br)[C@@]2(C)O1 (stereo not given in full) | – | > 0.5 | – | Delta blood pressure [4]: 0 mmHg
19 | C=C[C@@]1(C)CC(=O)[C@]2(O)C3(C)[C@@H](O[Si](C)(C)C)CCC(C)(C)[C@@H]3C(O)C(OC(C)=O)[C@@]2(C)O1 (stereo not given in full) | – | > 0.5 | – | Delta blood pressure [4]: 0 mmHg
20 | C=C[C@@]1(C)C[C@H](O)[C@]2(O)C3(C)[C@@H](O)CCC(C)(C)[C@@H]3C(O)C(OC(C)=O)[C@@]2(C)O1 (stereo not given in full) | – | > 0.5 | 0 | –
21 | C=C[C@@]1(C)CC(=O)[C@]2(O)C3(C)[C@@H](O)CCC(C)(C)[C@@H]3C(O)C(OC(=O)CC)[C@@]2(C)O1 (stereo not given in full) | – | > 0.5 | -25.3 | –
22 | C=C[C@@]1(C)CC(=O)[C@]2(O)C3(C)[C@@H](O)CCC(C)(C)[C@@H]3C3OC(=O)OC3[C@@]2(C)O1 (stereo not given in full) | – | > 0.5 | -24.67 | –
23 | C=C[C@@]1(C)CC(=O)[C@@H]2C3(C)CCCC(C)(C)[C@@H]3C(O)C(OC(C)=O)[C@@]2(C)O1 (stereo not given in full) | no significant activity | > 0.5 | 0 | –
24 | Nc1cc(N2CCCCC2)nc(N)[n+]1[O-] [MINOXIDIL] | no significant activity | > 0.5 | – | Delta blood pressure [8]: -51.2 mmHg
25 | CC[C@@]1(C)CC(=O)[C@]2(O)C3(C)[C@@H](O)CCC(C)(C)[C@@H]3C(O)C(OC(C)=O)[C@@]2(C)O1 (stereo not given in full) | – | > 0.5 | – | Delta blood pressure [9]: -15.7 mmHg
26 | CN1CCN(CC(O)[C@@]2(C)CC(=O)[C@]3(O)C4(C)[C@@H](O)CCC(C)(C)[C@@H]4C(O)C(O)[C@@]3(C)O2)CC1.Cl.Cl (stereo not given in full) | no significant activity | > 0.5 | – | Delta blood pressure [6]: inactive
27 | C=C[C@@]1(C)CC(=O)[C@]2(O)C3(C)[C@@H](O)CCC(C)(C)[C@@H]3C(OC(C)=O)C(O)[C@@]2(C)O1 (stereo not given in full) | no significant activity | > 0.5 | -28 | EC50 [10]: 1090 nM; Decrease in blood pressure [11]: 20%
28 | C=C[C@@]1(C)CC(=O)[C@]2(O)C3(C)[C@@H](O)CCC(C)(C)[C@@H]3C(OC(=O)CC)C(O)[C@@]2(C)O1 (stereo not given in full) | – | > 0.5 | – | Delta blood pressure [9]: -26.33 mmHg
29 | C=C[C@@]1(C)CC(=O)[C@]2(O)C3(C)[C@@H](O)CCC(C)(C)[C@@H]3C(O)C(OC(=O)N(CC)CC)[C@@]2(C)O1 (stereo not given in full) | no significant activity | > 0.5 | 0 | –
30 | C=C[C@@]1(C)CC(=O)[C@]2(O)C3(C)C(=O)CCC(C)(C)[C@@H]3C(O)C(OC(C)=O)[C@@]2(C)O1 (stereo not given in full) | no significant activity | > 0.5 | 0 | –
31 | C=C[C@@]1(C)CC(=O)[C@]2(O)C3(C)[C@@H](O)CCC(C)(C)[C@@H]3C(O)C(OS(=O)(=O)c3ccc(C)cc3)[C@@]2(C)O1 (stereo not given in full) | no significant activity | > 0.5 | – | Delta blood pressure [4]: -27.3 mmHg
32 | C=C[C@@]1(C)CC(=O)[C@]2(O)C3(C)[C@@H](O)CCC(C)(C)[C@@H]3C(O)C(OC(=O)CCC)[C@@]2(C)O1 (stereo not given in full) | no significant activity | > 0.5 | -19.7 | –
33 | C=C[C@@]1(C)CC(=O)[C@@]23OC(=O)O[C@H]4CCC(C)(C)[C@H](C5OC(=O)OC5[C@@]2(C)O1)C43C (stereo not given in full) | no significant activity | > 0.5 | -23 | –
